The text below walks through data of ChEMBL document CHEMBL1148398, “Design, synthesis, and biological evaluation of thio-containing compounds with serum HDL-cholesterol-elevating properties” (2004).

Assay [1] deals with Cricetinae gen. sp. As to the kind of experiment: Effect of compound on high-density lipoprotein cholesterol levels in 4th group of cholesterol-fed male hamsters at 100 mg/kg/day after 14 days of treatment. Conditions: Mesocricetus auratus.
The test system of assay [2] is Rattus norvegicus. Briefly: Percent change in total plasma cholesterol following oral administration of compound in normal chow-fed rats at 100 mg/kg/day for 4 days. Type of assay: functional. The method, boiled down:
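Chow-fed male Sprague–Dawley CD rats, 60–80 g, gavaged 100 mg/kg/day for 4 days in 1.3% Tween 80/0.25% CMC. Fasted overnight, bled 24 h after the last dose. Total cholesterol and glycerol-blanked triglycerides read enzymatically; lipoproteins by FPLC with cholesterol per fraction. % change versus control; six per group, p < 0.05.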

The test system of assay [3] is Rattus norvegicus. Briefly: Effect of compound on thyroxine levels in 2nd group of normal chow-fed male rats after a dose of 2 mg/kg/day. The assay is classed as functional, organism-based. The method, boiled down: (§1)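 Male Sprague–Dawley CD rats, 60–80 g, on standard chow with reverse 12 h light/dark cycle. One oral gavage dose daily for 4 days, suspended in 1.3% Tween 80 and 0.25% CMC. Fasted overnight; sacrificed 24 h after the last dose. Serum TC on clinical analyzer, lipoproteins by FPLC with cholesterol per fraction, T4 on analyzer. Mean ± SEM, six rats per group.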

Assay [4] concerns Cricetinae gen. sp. As to the kind of experiment: Effect of compound on alkaline phosphatase (ALKP) levels in 4th group of cholesterol-fed male hamsters at 100 mg/kg/day after 14 days of treatment. Conditions: Mesocricetus auratus.
Assay [5] deals with Rattus norvegicus. Briefly: Effect of compound on triglyceride levels in 4th group of normal chow-fed male rats after a dose of 10 mg/kg/day. The assay is classed as functional, organism-based. The method, boiled down:
(§2)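 Male Sprague–Dawley CD rats (60–80 g) on Purina 5001 chow with a reverse 12 h light/dark cycle. Dosed once daily by oral gavage for 4 days, suspended in 1.3% Tween 80 / 0.25% CMC. Fasted overnight and bled 24 h after the last dose. Serum TC and glycerol-blanked TG measured enzymatically; VLDL-C by FPLC fractionation with cholesterol assay. n=6, mean ± SEM.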

The test system of assay [6] is Rattus norvegicus. Briefly: Effect of compound on low-density lipoprotein cholesterol levels in 2nd group of normal chow-fed male rats after a dose of 2 mg/kg/day. The assay is classed as functional, organism-based. The method, boiled down:
as §1

In assay [7] the test system is Rattus norvegicus. Briefly: Effect of compound on triglycerides level in 2nd group of normal chow-fed male rats after a dose of 2 mg/kg/day. The assay is classed as functional, organism-based. The method, boiled down:
as §2

Assay [8] deals with Cricetinae gen. sp. As to the kind of experiment: Effect of compound on alanine aminotransferase (ALT) levels in 1st group of cholesterol-fed male hamsters at 3 mg/kg/day after 14 days of treatment. As to conditions: Mesocricetus auratus.
Assay [9] deals with Cricetinae gen. sp. As to the kind of experiment: Effect of compound on alkaline phosphatase (ALKP) levels in 2nd group of cholesterol-fed male hamsters at 10 mg/kg/day after 14 days of treatment. Conditions: Mesocricetus auratus.
In assay [10] the test system is Cricetinae gen. sp. As to the kind of experiment: Effect of compound on alanine aminotransferase (ALT) levels in 4th group of cholesterol-fed male hamsters at 100 mg/kg/day after 14 days of treatment. Conditions: Mesocricetus auratus.
For assay [11], the system named is Rattus norvegicus. Briefly: Effect of compound on alkaline phosphatase (ALKP) levels in 1st group of normal chow-fed male rats after a dose of 1 mg/kg/day. The assay is classed as functional, organism-based. The method, boiled down:
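Male Sprague–Dawley CD rats (60–80 g) on standard chow under a reversed 12 h light/dark cycle. Compound was suspended in 1.3% Tween 80/0.25% CMC and given as a single daily oral gavage dose for 4 days. Rats were fasted overnight and killed 24 h after the last dose. Serum ALT, AST, ALKP and LDH were read on a clinical analyzer. Weight gain was start versus end weight. Mean ± SEM, n = 6.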

Assay [12] relates to Cricetinae gen. sp. Briefly: Effect of compound on triglycerides level in 3rd group of cholesterol-fed male hamsters at 30 mg/kg/day after 14 days of treatment. As to conditions: Mesocricetus auratus.
Assay [13] concerns Cricetinae gen. sp. As to the kind of experiment: Effect of compound on total plasma cholesterol levels in 4th group of cholesterol-fed male hamsters at 100 mg/kg/day after 14 days of treatment. Conditions: Mesocricetus auratus.
Assay [14] concerns Cricetinae gen. sp. As to the kind of experiment: Effect of compound on low-density lipoprotein cholesterol levels in 2nd group of cholesterol-fed male hamsters at 10 mg/kg/day after 14 days of treatment. Conditions: Mesocricetus auratus.
For assay [15], the system named is Rattus norvegicus. Briefly: Percent change in triglycerides in hypercholesterolemic rats at a dose of 100 mg/kg/day for 8 days. Type of assay: functional.
The test system of assay [16] is Rattus norvegicus. Briefly: Effect of compound on low-density lipoprotein cholesterol levels in 7th group of normal chow-fed male rats after a dose of 100 mg/kg/day. The assay is classed as functional, organism-based. The method, boiled down:
as §1

Assay [17] has as its system Rattus norvegicus. As to the kind of experiment: Effect of compound on triglycerides level in 1st group of normal chow-fed male rats after a dose of 1 mg/kg/day. The assay is classed as functional, organism-based. The method, boiled down: as §2
Assay [18] concerns Rattus norvegicus. Briefly: Effect of compound on high-density lipoprotein cholesterol levels in 5th group of normal chow-fed male rats after a dose of 20 mg/kg/day. Type of assay: functional, organism-based.
For assay [19], the system named is Cricetinae gen. sp. As to the kind of experiment: Percent change in high-density lipoprotein cholesterol following oral administration of compound in hypercholesterolemic hamsters at 100 mg/kg/day for 14 days. The assay is classed as functional. The method, boiled down: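 Male Syrian Golden hamsters pre-fed chow plus 0.25% cholesterol for 2 weeks and kept on it. Dosed 100 mg/kg/day by oral gavage in 2% Tween 80/saline for 14 days. Serum total cholesterol and glycerol-blanked triglycerides read enzymatically; lipoproteins separated by FPLC with cholesterol measured in each fraction. % change versus vehicle controls; six per group, p < 0.05.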

Assay [20] deals with Rattus norvegicus. As to the kind of experiment: Effect of compound on lactic dehydrogenase (LDH) levels in 7th group of normal chow-fed male rats after a dose of 100 mg/kg/day. Type of assay: functional, organism-based. The method, boiled down:
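Male Sprague–Dawley CD rats, 60–80 g, on chow with a reverse 12 h light/dark cycle. Given one oral gavage dose daily for 4 days, suspended in 1.3% Tween 80/0.25% CMC. Fasted overnight and sacrificed 24 h after the last dose for blood and liver. Serum liver enzymes read on a clinical analyzer. Six per group, mean ± SEM.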

Structures are written as SMILES.

In the case of `CCN1CC(=O)N(c2cc(Cl)ccc2C)C1=S`, the Serum level in the assay with Cricetinae gen. sp. [1] worked out at 191 mg/dL; with Rattus norvegicus [3] it was 4.33 µg/dL; with Rattus norvegicus [5], 21 mg/dL; in the assay with Rattus norvegicus [6] it was 5.7 mg/dL; in the assay on Rattus norvegicus [7], 15 mg/dL; with Cricetinae gen. sp. [12] it was 433 mg/dL. Besides, the Serum level worked out at 373 mg/dL with Cricetinae gen. sp. [13]; 136 mg/dL in the assay on Cricetinae gen. sp. [14]; 8.7 mg/dL in the assay with Rattus norvegicus [16]; 18 mg/dL in the assay with Rattus norvegicus [17]; 58 mg/dL in the assay with Rattus norvegicus [18]. In addition, the Change in the assay on Rattus norvegicus [2] is on record as 72.8%; in the assay on Rattus norvegicus [15] it was -19%; with Cricetinae gen. sp. [19], 43%. Also, the Level with Cricetinae gen. sp. [4] amounted to 136 U l-1; in the assay with Cricetinae gen. sp. [8], 182 U l-1; in the assay with Cricetinae gen. sp. [9] it was 147 U l-1; with Cricetinae gen. sp. [10], 639 U l-1; with Rattus norvegicus [11], 312 U l-1; in the assay on Rattus norvegicus [20] it was 681 U l-1.
